Each block holds one compound with its values, some of them ahead of it.
Experiments:
Substance-P receptor [1] = biological target: T1, Substance-P receptor (Homo sapiens, UniProt P25103); assay: Antagonist activity at NK1 receptor (unknown origin)
Substance-P receptor [2] = biological target: T1, Substance-P receptor; assay: Displacement of [3H]SP from human recombinant NK1 receptor expressed in CHO cells after 40 mins by scintillation counting analysis; format: cell-based
In short: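 Membranes from hNK1-CHO cells (8 µg protein) with [3H]-SP 0.5 nM in HEPES pH 7.4, 3 mM MnCl2, 0.02% BSA. Compound 1 pM–1 µM final, 40 min at room temperature. Nonspecific binding with 1 µM SP. Filtration through PEI-soaked GF/B filters, scintillation counting. IC50 fitted with slope fixed at unity, converted to Ki by Cheng-Prusoff; duplicates.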

[3] = Ratio of drug uptake in brain to plasma in rat at 1 mg/kg, iv after 5 mins; format: ADME, organism-based; set-up: dose 1 mg/kg, route intravenous; settings: read-out: BPR
In short: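 Rat brain and plasma levels measured 5 min after 1 mg/kg i.v. dose; brain/plasma ratio calculated.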

[4] = Half life in dog at 0.5 mg/kg, iv and 1 mg/kg, po; format: ADME, organism-based, Canis lupus familiaris; settings: in vivo
In short: (§1)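 Rat and dog pharmacokinetics derived from plasma concentrations after 0.5 mg/kg i.v. and 1 mg/kg oral dosing.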

[5] = Oral bioavailability in dog at 1 mg/kg; format: ADME, organism-based, Canis lupus familiaris; settings: in vivo; in short: as §1
[6] = Volume of distribution at steady state in rat at 0.5 mg/kg, iv and 1 mg/kg, po; format: ADME, organism-based; settings: in vivo, read-out: Vdss; in short: as §1
[7] = Half life in rat at 0.5 mg/kg, iv and 1 mg/kg, po; format: ADME, organism-based; settings: in vivo; in short: as §1
[8] = Plasma clearance in dog at 0.5 mg/kg, iv and 1 mg/kg, po; format: ADME, organism-based, Canis lupus familiaris; in short: as §1
[9] = Volume of distribution at steady state in dog at 0.5 mg/kg, iv and 1 mg/kg, po; format: ADME, organism-based, Canis lupus familiaris; settings: in vivo, read-out: Vdss; in short: as §1
[10] = Plasma clearance in rat at 0.5 mg/kg, iv and 1 mg/kg, po; format: ADME, organism-based; in short: as §1
[11] = Oral bioavailability in rat at 1 mg/kg; format: ADME, organism-based; settings: in vivo; in short: as §1
Substance-P receptor [12] = biological target: T1, Substance-P receptor; settings: CHO
Substance-P receptor [13] = biological target: Substance-P receptor (Meriones unguiculatus, UniProt Q5DUB1); assay: Displacement of [3H]GR205171 from Mongolian gerbil brain NK1 receptor after 60 mins by scintillation counting analysis
Sequence of Substance-P receptor (Meriones unguiculatus, UniProt Q5DUB1) (Q5DUB1 whole entry): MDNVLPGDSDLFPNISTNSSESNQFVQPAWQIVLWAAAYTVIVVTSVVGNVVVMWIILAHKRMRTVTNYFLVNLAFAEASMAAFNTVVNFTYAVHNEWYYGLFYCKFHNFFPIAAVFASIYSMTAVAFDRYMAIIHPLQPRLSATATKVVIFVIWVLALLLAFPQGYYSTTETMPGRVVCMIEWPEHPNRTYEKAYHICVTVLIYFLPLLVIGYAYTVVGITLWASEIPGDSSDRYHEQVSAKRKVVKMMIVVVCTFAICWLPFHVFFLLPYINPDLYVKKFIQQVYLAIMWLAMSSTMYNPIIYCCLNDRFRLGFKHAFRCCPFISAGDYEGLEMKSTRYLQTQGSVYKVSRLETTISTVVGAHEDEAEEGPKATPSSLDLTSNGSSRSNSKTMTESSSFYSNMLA
In short: (§2)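 Brain membranes used: gerbil cortex/striatum (0.055 mg protein) or marmoset striatum (0.080 mg). Radioligand [3H]-GR205171 0.2 nM, compound 1 pM–1 µM final, in HEPES pH 7.4, MnCl2, BSA plus protease inhibitors. Incubation 60 min at room temperature; nonspecific binding with 1 µM GR205171. Filtration on GF/C, scintillation counting; LIGAND fit, duplicates.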

Callithrix jacchus [14] = assay: Anxiolytic activity in marmoset human threat test model assessed as reduction in number of postures at 10 mg/kg, po preincubated for 1 hr followed by compound wash out for 3 days relative to vehicle-treated control; format: functional; set-up: scale not given: the % may be the effect or the level left
In short: (§3)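 Marmosets, both sexes, >2 years, 300–500 g, preselected for ≥10 postures in 2 min. Oral dosing 0.3–10 mg/kg (1 ml/kg) in 0.5% methocel with 1% DMSO, 1 h before a human-observer threat test. Blind random crossover, ≥3 day washout, 4–7 animals. Postures counted; paired t-test against matched vehicle.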

Meriones unguiculatus [15] = assay: Antidepressant activity in Mongolian gerbil assessed as increase in social interaction time at 0.1 mg/kg, po after 1 hr (reference value: 21.2 +/- 2.9 secs); format: functional
[16] = Inhibition of sodium channel site2 (unknown origin); set-up: species or system Homo sapiens
Meriones unguiculatus [17] = assay: Ex vivo NK1 receptor occupancy in Mongolian gerbil striatum assessed as inhibition of [3H]-GR205171 binding at 0.3 mg/kg, po by autoradiography; format: functional
In short: (§4)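 Gerbils dosed orally (0.1–1 mg/kg) 1 h before, killed after social interaction testing. Unwashed 12 µm coronal sections incubated 10 min with 0.3 nM [3H]-GR205171; nonspecific binding with 100 nM GR205171. Imaging-plate exposure 10 days. Occupancy = 100% minus specific binding ratio treated/vehicle in striatum; 3 animals per group.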

[18] = Inhibition of sigma2 receptor (unknown origin); set-up: species or system Homo sapiens
[19] = Displacement of [3H]GR205171 from marmoset cerebral striatum NK1 receptor after 60 mins by scintillation counting analysis; set-up: species or system Callithrix jacchus; in short: as §2
[20] = Ratio of drug uptake in brain to plasma in Mongolian gerbil at 1 mg/kg, po; format: ADME, organism-based, Meriones unguiculatus; set-up: dose 1 mg/kg, route oral
In short: (§5)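 Gerbils given 1 mg/kg orally; total brain concentration and brain/plasma ratio determined.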

Callithrix jacchus [21] = assay: Anxiolytic activity in marmoset human threat test model assessed as reduction in number of postures at 0.3 mg/kg, po preincubated for 1 hr followed by compound wash out for 3 days relative to vehicle-treated control; format: functional; set-up: scale not given: the % may be the effect or the level left; in short: as §3
Meriones unguiculatus [22] = assay: Inhibition of GR73632-induced tapping behavior in po dosed Mongolian gerbil foot tapping model administered 8 hrs prior to GR73632 challenge; format: functional; settings: read-out: ID50 (the source's name)
In short: (§6)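 Male gerbils (50–70 g) dosed orally (10 ml/kg) in 0.5% methocel with 5% DMSO, 1, 4, 8 or 24 h before icv GR73632 (3 pmol/5 µl) given under brief isoflurane. Hind foot tapping timed for 3 min; ≥7 animals per treatment.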

Meriones unguiculatus [23] = assay: Antidepressant activity in Mongolian gerbil assessed as increase in social interaction time at 0.3 mg/kg, po after 1 hr (reference value: 21.2 +/- 2.9 secs); format: functional
Meriones unguiculatus [24] = assay: Toxicity in Mongolian gerbil assessed as locomotor activity at 0.1 to 1 mg/kg, po after 1 hr; format: organism-based; set-up: dose 0.1-1 mg/kg, route oral; settings: in vivo
Callithrix jacchus [25] = assay: Anxiolytic activity in marmoset human threat test model assessed as reduction in number of postures at 3 mg/kg, po preincubated for 1 hr followed by compound wash out for 3 days relative to vehicle-treated control; format: functional; set-up: scale not given: the % may be the effect or the level left; in short: as §3
[26] = Drug uptake in Mongolian gerbil brain at 1 mg/kg, po; format: ADME, organism-based, Meriones unguiculatus; set-up: dose 1 mg/kg, route oral; settings: in vivo; in short: as §5
Meriones unguiculatus [27] = assay: Antidepressant activity in Mongolian gerbil assessed as increase in social interaction time at 1 mg/kg, po after 1 hr (reference value: 21.2 +/- 2.9 secs); format: functional
Meriones unguiculatus [28] = assay: Inhibition of GR73632-induced tapping behavior in po dosed Mongolian gerbil foot tapping model administered 24 hrs prior to GR73632 challenge; format: functional; settings: read-out: ID50 (the source's name); in short: as §6
[29] = biological target: Platelet-activating factor receptor (Homo sapiens, UniProt P25105); assay: Inhibition of platelet activating factor receptor (unknown origin)
Sequence of Platelet-activating factor receptor (P25105 whole entry): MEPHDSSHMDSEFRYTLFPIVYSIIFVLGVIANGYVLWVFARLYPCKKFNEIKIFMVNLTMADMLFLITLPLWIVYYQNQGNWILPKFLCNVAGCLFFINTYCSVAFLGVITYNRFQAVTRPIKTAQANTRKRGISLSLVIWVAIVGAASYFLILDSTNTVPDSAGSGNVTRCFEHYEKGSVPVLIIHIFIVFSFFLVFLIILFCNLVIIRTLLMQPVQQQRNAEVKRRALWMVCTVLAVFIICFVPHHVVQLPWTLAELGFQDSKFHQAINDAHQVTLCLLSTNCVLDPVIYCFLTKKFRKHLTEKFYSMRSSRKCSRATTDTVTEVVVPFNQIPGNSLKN

Meriones unguiculatus [30] = assay: Antidepressant activity in po dosed Mongolian gerbil assessed as increase in social interaction time after 1 hr; format: functional, organism-based
Meriones unguiculatus [31] = assay: Inhibition of GR73632-induced tapping behavior in po dosed Mongolian gerbil foot tapping model administered 4 hrs prior to GR73632 challenge; format: functional; settings: read-out: ID50 (the source's name); in short: as §6
Meriones unguiculatus [32] = assay: Inhibition of GR73632-induced tapping behavior in po dosed Mongolian gerbil foot tapping model administered 1 hr prior to GR73632 challenge; format: functional; settings: read-out: ID50 (the source's name); in short: as §6
Meriones unguiculatus [33] = assay: Ex vivo NK1 receptor occupancy in Mongolian gerbil striatum assessed as inhibition of [3H]-GR205171 binding at 0.1 mg/kg, po by autoradiography; format: functional; in short: as §4
Callithrix jacchus [34] = assay: Anxiolytic activity in po dosed marmoset human threat test model assessed as reduction in number of postures preincubated for 1 hr followed by compound wash out for 3 days; format: functional, organism-based; in short: as §3
Callithrix jacchus [35] = assay: Anxiolytic activity in marmoset human threat test model assessed as reduction in number of postures at 1 mg/kg, po preincubated for 1 hr followed by compound wash out for 3 days relative to vehicle-treated control; format: functional; set-up: scale not given: the % may be the effect or the level left; in short: as §3
[36] = biological target: Sigma non-opioid intracellular receptor 1 (Homo sapiens, UniProt Q99720); assay: Inhibition of sigma1 receptor (unknown origin)
Sequence of Sigma non-opioid intracellular receptor 1 (Q99720 whole entry): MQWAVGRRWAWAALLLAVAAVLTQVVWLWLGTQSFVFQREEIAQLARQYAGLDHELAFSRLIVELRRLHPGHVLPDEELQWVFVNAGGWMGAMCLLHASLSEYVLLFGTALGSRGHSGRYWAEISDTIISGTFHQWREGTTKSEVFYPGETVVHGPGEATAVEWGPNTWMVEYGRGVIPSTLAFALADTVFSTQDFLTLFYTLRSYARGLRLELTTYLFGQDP

Meriones unguiculatus [37] = assay: Inhibition of GR73632-induced tapping behavior in po dosed Mongolian gerbil foot tapping model administered 1 to 24 hrs prior to GR73632 challenge; format: functional, organism-based; in short: as §6
Meriones unguiculatus [38] = assay: Ex vivo NK1 receptor occupancy in Mongolian gerbil striatum assessed as inhibition of [3H]-GR205171 binding at 1 mg/kg, po by autoradiography; format: functional; in short: as §4
Meriones unguiculatus [39] = assay: Inhibition of GR73632-induced tapping behavior in sc dosed Mongolian gerbil foot tapping model administered 1 hr prior to GR73632 challenge; format: functional; settings: read-out: ID50

T1 sequence (P25103 whole entry): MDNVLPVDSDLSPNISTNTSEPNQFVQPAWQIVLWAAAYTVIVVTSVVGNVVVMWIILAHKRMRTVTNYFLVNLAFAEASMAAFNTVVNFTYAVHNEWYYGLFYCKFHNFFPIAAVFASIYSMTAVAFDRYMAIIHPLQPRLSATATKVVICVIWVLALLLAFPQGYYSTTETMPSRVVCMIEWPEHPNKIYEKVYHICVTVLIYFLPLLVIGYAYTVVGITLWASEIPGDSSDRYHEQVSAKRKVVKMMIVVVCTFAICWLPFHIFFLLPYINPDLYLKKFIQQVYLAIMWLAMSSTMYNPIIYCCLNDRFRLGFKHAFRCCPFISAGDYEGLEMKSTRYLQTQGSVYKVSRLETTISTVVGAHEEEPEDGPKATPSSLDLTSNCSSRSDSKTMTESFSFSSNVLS

IC50 (Substance-P receptor [1]): 0.04 nM
SMILES: COc1ccc(-n2cnnn2)cc1CN[C@H]1CCCN[C@H]1c1ccccc1

IC50 (Substance-P receptor [1]): 0.95 nM
SMILES: Cc1ccccc1-c1cc(N2CCN(C)CC2)ncc1N(C)C(=O)C(C)(C)c1cc(C(F)(F)F)cc(C(F)(F)F)c1 [NETUPITANT]

Ki (Substance-P receptor [2]): 0.2 nM
SMILES: Cc1cc(F)ccc1[C@H]1C[C@@H](N2CCN3C(=O)CC[C@@H]3C2)CCN1C(=O)N(C)[C@H](C)c1cc(C(F)(F)F)cc(C(F)(F)F)c1

Further lines, the compound ahead of its results:

SMILES: Cc1cc(F)ccc1[C@H]1C[C@H](N2CCN3C(=O)CC[C@@H]3C2)CCN1C(=O)N(C)[C@H](C)c1cc(C(F)(F)F)cc(C(F)(F)F)c1
Ki (Substance-P receptor [2]): 0.138 nM

SMILES: Cc1cc(F)ccc1[C@H]1C[C@H](N2CCN3C(=O)CC[C@H]3C2)CCN1C(=O)N(C)[C@H](C)c1cc(C(F)(F)F)cc(C(F)(F)F)c1
Kp at 5 min [3]: 0.9
half-life [4]: 5.1 h
bioavailability [5]: 28%
Vd [6]: 3.4 L/kg
half-life [7]: 2.8 h
clearance [8]: 11 mL/min/kg
Vd [9]: 2 L/kg
clearance [10]: 25 mL/min/kg
bioavailability [11]: 19%
pKb (Substance-P receptor [12]): 10.5
Ki (Substance-P receptor [2]): 0.0646 nM

SMILES: Cc1cc(F)ccc1[C@H]1C[C@@H](N2CCN3C(=O)CC[C@H]3C2)CCN1C(=O)N(C)[C@H](C)c1cc(C(F)(F)F)cc(C(F)(F)F)c1 [ORVEPITANT]
Ki (Substance-P receptor [13]): 0.0316 nM
Kp at 5 min [3]: 1.2
Activity (Callithrix jacchus [14]): 46.4%
Time (Meriones unguiculatus [15]): 22.1 s
Ki [16]: 4540 nM
Occ (Meriones unguiculatus [17]): 74.6%
Ki [18]: 3260 nM
half-life [4]: 6.1 h
bioavailability [5]: 55%
pKi [19]: 10.4
Kp [20]: 1.2
Activity (Callithrix jacchus [21]): 11.8%
ED50 (Meriones unguiculatus [22]): 0.09 mg/kg
Time (Meriones unguiculatus [23]): 27.3 s
Activity (Meriones unguiculatus [24]): Non-toxic
Activity (Callithrix jacchus [25]): 36.6%
Drug uptake [26]: 91 ng/g
Time (Meriones unguiculatus [27]): 33.1 s
ED50 (Meriones unguiculatus [28]): 3.36 mg/kg
Vd [6]: 3.7 L/kg
Ki [29]: 2270 nM
half-life [7]: 2.3 h
clearance [8]: 6 mL/min/kg
Activity (Meriones unguiculatus [30]): Dose-dependent effect
Vd [9]: 2 L/kg
clearance [10]: 29 mL/min/kg
ED50 (Meriones unguiculatus [31]): 0.09 mg/kg
ED50 (Meriones unguiculatus [32]): 0.11 mg/kg
bioavailability [11]: 17%
Occ (Meriones unguiculatus [33]): 47.8%
Activity (Callithrix jacchus [34]): Dose-dependent effect
pKb (Substance-P receptor [12]): 10.3
Activity (Callithrix jacchus [35]): 34.9%
Ki (Substance-P receptor [2]): 0.0631 nM
Ki [36]: 940 nM
Activity (Meriones unguiculatus [37]): Dose-dependent effect
Occ (Meriones unguiculatus [38]): 95.2%
ED50 (Meriones unguiculatus [39]): 0.07 mg/kg

SMILES: COc1ccccc1CN1CN2CCCC1C2c1ccccc1 (configuration not stated)
IC50 (Substance-P receptor [1]): 0.61 nM

SMILES: CC(=O)N1CCN([C@H]2CCN(C(=O)N(C)[C@H](C)c3cc(C(F)(F)F)cc(C(F)(F)F)c3)[C@@H](c3ccc(F)cc3C)C2)CC1 [CASOPITANT]
bioavailability [5]: 34%
Vd [6]: 3.2 L/kg
clearance [10]: 37 mL/min/kg

Source: ChEMBL document CHEMBL2440072, “Identification, biological characterization and pharmacophoric analysis of a new potent and selective NK1 receptor antagonist clinical candidate” (Bioorg Med Chem, 2013)
